We go through four compounds from ChEMBL document CHEMBL1151772, “Discovery of multitarget inhibitors by combining molecular docking with common pharmacophore matching” (J Med Chem, 2008).

For assay [1], the target named is T1, Leukotriene A-4 hydrolase (Homo sapiens, UniProt P09960).
T1 sequence (P09960 whole entry): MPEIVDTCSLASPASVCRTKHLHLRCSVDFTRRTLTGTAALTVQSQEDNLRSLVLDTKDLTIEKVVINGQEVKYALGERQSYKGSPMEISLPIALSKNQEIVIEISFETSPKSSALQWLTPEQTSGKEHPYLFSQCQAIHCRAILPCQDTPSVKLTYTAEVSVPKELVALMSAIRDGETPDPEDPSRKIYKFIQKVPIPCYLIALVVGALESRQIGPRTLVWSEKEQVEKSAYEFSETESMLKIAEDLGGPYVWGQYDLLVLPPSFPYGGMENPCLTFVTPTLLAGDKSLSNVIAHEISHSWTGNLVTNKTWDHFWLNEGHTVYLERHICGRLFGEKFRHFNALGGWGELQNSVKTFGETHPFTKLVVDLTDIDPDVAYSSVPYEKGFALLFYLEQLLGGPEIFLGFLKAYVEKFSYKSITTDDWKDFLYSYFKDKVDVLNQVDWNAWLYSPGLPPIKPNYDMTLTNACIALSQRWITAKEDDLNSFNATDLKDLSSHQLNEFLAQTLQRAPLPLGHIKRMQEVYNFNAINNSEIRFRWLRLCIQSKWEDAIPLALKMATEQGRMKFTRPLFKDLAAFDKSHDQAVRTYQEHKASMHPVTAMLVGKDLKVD
In words: Inhibition of epoxide hydrolase activity of human leukotriene A4 hydrolase assessed as LTB4 level by ELISA. Put shortly:
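LTA4 prepared by hydrolysing LTA4 methyl ester in cold acetone/NaOH under nitrogen. Enzyme (300 ng) preincubated with compound 15 min at 37 °C in 10 mM sodium phosphate pH 7.4, 4 mg/mL BSA, 5% DMSO. Reaction started with LTA4 (150 nM final), 10 min at 37 °C, stopped by dilution into buffer; LTB4 measured by ELISA. Three separate experiments.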
(In general: ELISA stands for enzyme-linked immunosorbent assay.)

The target in assay [2] is T1, Leukotriene A-4 hydrolase. In words: Inhibition of aminopeptidase activity of human leukotriene A4 hydrolase assessed as para-nitroanilide release by spectrophotometry. Put shortly:
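Enzyme (1-20 µg) in 50 mM Tris-HCl pH 8.0 with 100 mM NaCl at 37 °C; inhibitor preincubated 2 min; 5% v/v DMSO final. Started with 0.125 mM Ala-p-nitroanilide; p-NA formation followed at 405 nm for 15 min, quantified against p-NA standard curve. IC50 from initial rates across inhibitor concentrations via V0/V = 1 + [I]/IC50; three separate experiments.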

The target in assay [3] is T2, Phospholipase A2, membrane associated (Homo sapiens, UniProt P14555).
T2 sequence (P14555 whole entry): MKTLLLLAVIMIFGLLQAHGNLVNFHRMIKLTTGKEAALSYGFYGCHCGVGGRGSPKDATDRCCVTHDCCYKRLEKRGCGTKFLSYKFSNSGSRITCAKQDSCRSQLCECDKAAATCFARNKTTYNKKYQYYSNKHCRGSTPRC
The assay is described as follows: Inhibition of human nonpancreatic secretory phospholipase A2. The essentials: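 Inhibitor preincubated with substrate 10 min at 25 °C. Enzyme added to start; ex 377/em 470 nm read kinetically for 20 min. IC50 from initial rates via V0/V = 1 + [I]/IC50; three separate experiments.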

What is called IC50 is the concentration that gives 50% inhibition.

For `O=C(C[n+]1ccc(Cc2ccc([N+](=O)[O-])cc2)cc1)c1ccccc1`, the values for the concentration for half-maximal inhibition (IC50) in assay [1], in assay [2] and in assay [3] were 386 µM, 23.4 µM and 43.7 µM, respectively.
`NCCOc1ccc(Oc2ccccc2)cc1` registered an IC50 in assay [3] of 7.3 µM.
On to `NCCc1c[nH]c2c(OCc3ccccc3)cccc12`, for which the half-inhibitory concentration (IC50) in assay [1] came out at 217 µM; in assay [2], 12.5 µM; in assay [3], 52.5 µM.
On the same counts, the results for `NC(Cc1c[nH]c2ccc(OCc3ccccc3)cc12)C(=O)O` (stereo not given) are 231 µM, 17.3 µM and 42.1 µM.
